Experimental data published in ChEMBL document CHEMBL1149152, “Selective, orally active gamma-aminobutyric acidA alpha5 receptor inverse agonists as cognition enhancers” (J Med Chem, 2004).

What was measured:
[1] = target: GABA-A receptor; alpha-5/beta-3/gamma-2 (Homo sapiens) (UniProt P18507+P28472+P31644); assay: Percentage modulation of submaximal (EC20) response to GABA in Xenopus oocytes expressing human GABA-A alpha-5-beta-3-gamma-2 subunits; type: cell-based; conditions: Oocyte; note: test concentration or dose not given here
Method in brief: (§1)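 Two-electrode voltage clamp on Xenopus laevis oocytes transiently expressing human GABA-A receptor subtypes. Modulation of the submaximal GABA (EC20) ion current is expressed as a percentage. Values are the arithmetic mean ± SEM from at least three independent cells.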

[2] = target: T1, GABA-A receptor; alpha-5/beta-3/gamma-2 (Homo sapiens, UniProt P18507+P28472+P31644); assay: Displacement of [3H]-Ro- 15-1788 from human GABA-A alpha-5-beta-3-gamma-2 receptor subunits expressed in Xenopus oocytes; type: cell-based, Oocyte
T1 sequence (P18507 whole entry): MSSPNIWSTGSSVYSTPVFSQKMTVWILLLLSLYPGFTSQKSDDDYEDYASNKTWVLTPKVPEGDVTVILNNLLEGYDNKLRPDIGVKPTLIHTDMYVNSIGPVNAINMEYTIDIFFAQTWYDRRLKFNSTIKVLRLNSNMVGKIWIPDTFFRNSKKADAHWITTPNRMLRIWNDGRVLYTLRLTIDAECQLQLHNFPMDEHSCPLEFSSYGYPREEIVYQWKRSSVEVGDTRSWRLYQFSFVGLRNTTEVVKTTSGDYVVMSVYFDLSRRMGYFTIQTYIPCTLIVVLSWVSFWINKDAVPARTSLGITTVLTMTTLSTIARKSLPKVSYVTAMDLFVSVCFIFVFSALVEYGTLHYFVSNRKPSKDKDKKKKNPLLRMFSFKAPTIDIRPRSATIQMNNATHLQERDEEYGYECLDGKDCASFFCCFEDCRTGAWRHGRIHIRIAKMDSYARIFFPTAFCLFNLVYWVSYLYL
T1 sequence (P28472 whole entry): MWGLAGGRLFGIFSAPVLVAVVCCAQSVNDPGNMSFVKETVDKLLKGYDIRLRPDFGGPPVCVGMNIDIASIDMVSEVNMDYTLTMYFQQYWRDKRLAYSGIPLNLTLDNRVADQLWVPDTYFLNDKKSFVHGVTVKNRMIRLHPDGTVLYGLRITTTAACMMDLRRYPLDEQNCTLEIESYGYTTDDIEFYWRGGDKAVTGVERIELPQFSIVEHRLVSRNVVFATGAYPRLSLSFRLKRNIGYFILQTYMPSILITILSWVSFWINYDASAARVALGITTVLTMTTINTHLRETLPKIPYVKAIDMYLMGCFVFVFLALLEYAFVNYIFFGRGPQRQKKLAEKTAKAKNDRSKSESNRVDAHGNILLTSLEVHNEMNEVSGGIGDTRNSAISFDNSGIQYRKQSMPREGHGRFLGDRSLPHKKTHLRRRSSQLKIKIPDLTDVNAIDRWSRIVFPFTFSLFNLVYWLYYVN
T1 sequence (P31644 whole entry): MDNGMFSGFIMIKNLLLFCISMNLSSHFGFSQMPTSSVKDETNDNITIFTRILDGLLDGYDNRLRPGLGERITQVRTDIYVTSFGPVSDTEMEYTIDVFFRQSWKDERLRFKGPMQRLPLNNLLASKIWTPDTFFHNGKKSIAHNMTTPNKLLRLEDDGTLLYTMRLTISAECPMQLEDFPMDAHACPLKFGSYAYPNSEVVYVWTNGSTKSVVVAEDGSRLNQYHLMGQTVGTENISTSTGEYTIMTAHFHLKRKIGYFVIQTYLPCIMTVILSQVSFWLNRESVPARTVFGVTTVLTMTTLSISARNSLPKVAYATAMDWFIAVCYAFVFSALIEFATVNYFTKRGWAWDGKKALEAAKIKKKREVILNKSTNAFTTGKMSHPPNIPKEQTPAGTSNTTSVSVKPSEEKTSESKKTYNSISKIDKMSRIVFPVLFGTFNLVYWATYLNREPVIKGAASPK
Method in brief: (§2)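 Radioligand displacement of [3H]Ro 15-1788 from recombinant human GABA-A receptor subtypes. Ki values are the mean of at least two independent determinations, with SEM given where at least three were performed.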

[3] = target: GABA-A receptor; alpha-2/beta-3/gamma-2 (Homo sapiens) (UniProt P18507+P28472+P47869); assay: Percentage modulation of submaximal (EC20) response to GABA in Xenopus oocytes expressing human GABA-A alpha-2-beta-3-gamma-2 subunits; type: cell-based; conditions: Oocyte; method in brief: as §1; note: test concentration or dose not given here
[4] = target: GABA-A receptor; alpha-3/beta-3/gamma-2 (Homo sapiens) (UniProt P18507+P28472+P34903); assay: Percentage modulation of submaximal (EC20) response to GABA in Xenopus oocytes expressing human GABA-A alpha-3-beta-3-gamma-2 subunits; type: cell-based; conditions: Oocyte; method in brief: as §1; note: test concentration or dose not given here
[5] = target: T2, GABA-A receptor; alpha-3/beta-3/gamma-2 (Homo sapiens, UniProt P18507+P28472+P34903); assay: Displacement of [3H]-Ro- 15-1788 from human GABA-A alpha-3-beta-3-gamma-2 receptor subunits expressed in Xenopus oocytes; type: cell-based, Oocyte; method in brief: as §2
T2 sequence (P18507 whole entry): T1 sequence (P18507 whole entry)
T2 sequence (P28472 whole entry): T1 sequence (P28472 whole entry)
T2 sequence (P34903 whole entry): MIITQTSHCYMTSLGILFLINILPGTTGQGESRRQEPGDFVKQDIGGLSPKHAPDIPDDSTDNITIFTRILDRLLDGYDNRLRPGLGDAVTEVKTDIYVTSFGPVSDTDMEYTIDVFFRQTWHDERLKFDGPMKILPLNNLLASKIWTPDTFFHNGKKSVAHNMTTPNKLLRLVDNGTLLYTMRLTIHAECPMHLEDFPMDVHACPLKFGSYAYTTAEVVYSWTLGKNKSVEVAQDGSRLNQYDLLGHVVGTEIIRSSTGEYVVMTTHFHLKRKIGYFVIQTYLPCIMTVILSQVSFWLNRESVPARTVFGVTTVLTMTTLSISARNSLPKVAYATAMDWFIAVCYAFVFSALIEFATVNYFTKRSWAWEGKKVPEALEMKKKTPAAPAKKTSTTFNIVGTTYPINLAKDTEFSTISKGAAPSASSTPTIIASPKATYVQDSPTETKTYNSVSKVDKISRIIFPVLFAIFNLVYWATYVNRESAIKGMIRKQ

[6] = target: T3, GABA-A receptor; alpha-2/beta-3/gamma-2 (Homo sapiens, UniProt P18507+P28472+P47869); assay: Displacement of [3H]-Ro- 15-1788 from human GABA-A alpha-2-beta-3-gamma-2 receptor subunits expressed in Xenopus oocytes; type: cell-based, Oocyte; method in brief: as §2
T3 sequence (P18507 whole entry): T1 sequence (P18507 whole entry)
T3 sequence (P28472 whole entry): T1 sequence (P28472 whole entry)
T3 sequence (P47869 whole entry): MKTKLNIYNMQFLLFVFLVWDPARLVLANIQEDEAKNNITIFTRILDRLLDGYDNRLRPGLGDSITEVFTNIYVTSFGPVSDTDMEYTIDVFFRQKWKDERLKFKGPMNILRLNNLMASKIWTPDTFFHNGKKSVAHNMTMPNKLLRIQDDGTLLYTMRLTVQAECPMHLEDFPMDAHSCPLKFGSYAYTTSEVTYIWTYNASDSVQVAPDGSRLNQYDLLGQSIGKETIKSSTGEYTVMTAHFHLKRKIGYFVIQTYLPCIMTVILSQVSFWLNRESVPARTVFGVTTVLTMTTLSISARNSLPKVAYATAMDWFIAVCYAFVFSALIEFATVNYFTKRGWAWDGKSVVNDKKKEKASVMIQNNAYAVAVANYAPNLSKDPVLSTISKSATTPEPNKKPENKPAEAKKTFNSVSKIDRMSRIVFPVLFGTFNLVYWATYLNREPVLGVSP

[7] = target: T4, GABA-A receptor; alpha-1/beta-3/gamma-2 (Homo sapiens, UniProt P14867+P18507+P28472); assay: Displacement of [3H]-Ro- 15-1788 from human GABA-A alpha-1-beta-3-gamma-2 receptor subunits expressed in Xenopus oocytes; type: cell-based, Oocyte
T4 sequence (P14867 whole entry): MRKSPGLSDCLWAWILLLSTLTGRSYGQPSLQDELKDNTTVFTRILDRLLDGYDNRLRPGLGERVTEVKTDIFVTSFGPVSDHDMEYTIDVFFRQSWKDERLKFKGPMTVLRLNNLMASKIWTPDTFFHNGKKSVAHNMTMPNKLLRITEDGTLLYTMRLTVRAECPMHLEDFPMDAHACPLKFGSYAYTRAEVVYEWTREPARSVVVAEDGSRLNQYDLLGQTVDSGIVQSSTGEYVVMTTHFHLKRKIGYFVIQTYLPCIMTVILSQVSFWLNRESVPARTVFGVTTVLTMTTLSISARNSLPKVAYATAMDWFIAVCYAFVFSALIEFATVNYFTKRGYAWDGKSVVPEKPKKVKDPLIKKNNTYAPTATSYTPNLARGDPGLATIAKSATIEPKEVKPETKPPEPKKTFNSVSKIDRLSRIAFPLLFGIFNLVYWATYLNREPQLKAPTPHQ
T4 sequence (P18507 whole entry): T1 sequence (P18507 whole entry)
T4 sequence (P28472 whole entry): T1 sequence (P28472 whole entry)
Method in brief: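 Radioligand binding to recombinant human GABA-A receptor subtypes, measuring displacement of [3H]Ro 15-1788. Ki values are the mean of at least two independent determinations, with SEM given where at least three were performed.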

[8] = target: GABA-A receptor; alpha-1/beta-3/gamma-2 (Homo sapiens) (UniProt P14867+P18507+P28472); assay: Percentage modulation of submaximal (EC20) response to GABA in Xenopus oocytes expressing human GABA-A alpha-1-beta-3-gamma-2 subunits; type: cell-based; conditions: Oocyte; method in brief: as §1; note: test concentration or dose not given here

| Compound | Efficacy [1] [%] | Ki [2] [nM] | Efficacy [3] [%] | Efficacy [4] [%] | Ki [5] [nM] | Ki [6] [nM] | Ki [7] [nM] | Efficacy [8] [%] |
| --- | --- | --- | --- | --- | --- | --- | --- | --- |
| Cc1cccc(COc2nn3c(-c4cc(C)on4)nnc3c3c2C2CCC3CC2)n1 | -29 | 4.6 | 15 | -1 | 41 | 86 | 280 |  |
| Cc1cccc(COc2nn3c(-c4nc(C)no4)nnc3c3c2C2CCC3CC2)n1 | -35 | 1.1 | -10 | -21 | 7.6 | 17 | 74 | -15 |
| Cc1cccc(COc2nn3c(-c4ccsc4)nnc3c3c2C2CCC3CC2)n1 |  | 3.7 | 9 | 38 | 48 | 110 | 270 | 17 |
| Cc1cc(-c2nnc3c4ccccc4c(OCc4cn(C)nn4)nn23)no1 | -29 | 0.66 | 12 | 4 | 0.61 | 0.58 | 0.88 | -4 |
| Cc1cc(-c2nnc3c4ccccc4c(OCc4cnn(C)n4)nn23)no1 | -35 | 0.87 | 9 | -3 | 0.8 | 0.64 | 1.3 | -5 |
| Cc1cccc(COc2nn3c(-c4cc(C)on4)nnc3c3ccccc23)n1 | -15 | 0.79 |  |  | 1.3 | 1.6 | 0.88 |  |
| CCc1c(C(=O)OC)ncc2[nH]c3cc(OC)c(OC)cc3c12 | -52 | 2.3 | -34 | -52 | 10 | 11 | 16 | -36 |
| CNC1=Nc2ccc(Cl)cc2C(c2ccccc2)=[N+]([O-])C1 |  |  | 101 | 173 |  |  |  | 165 |
| Cc1cccc(COc2nn3c(-c4ccoc4)nnc3c3c2C2CCC3CC2)n1 | -24 | 3.1 | -6 | -4 | 40 | 63 | 250 |  |
| Cc1cc(-c2nnc3c4ccccc4c(OCc4cnnn4C)nn23)no1 | -33 | 2 | -25 | -6 | 5.2 | 2.8 | 4.2 | -8 |
| Cc1cc(-c2nnc3c4ccccc4c(OCc4ccccn4)nn23)no1 | -46 | 0.62 |  | -4 | 0.96 | 1.5 | 0.93 | -2 |
| Cc1cccc(COc2nn3c(-c4ccccc4)nnc3c3c2C2CCC3CC2)n1 | 15 | 2.9 |  |  | 25 | 46 | 170 |  |
